Assay results as given in ChEMBL document CHEMBL1154848, “Cytotoxic 3,4-seco-cycloartane triterpenes from the exudate of Gardenia tubifera” (J Nat Prod, 2010).
Converted amounts (≈) assume the structure as drawn.

Columns and labels:
[1] = Cytotoxicity against human ChaGo cells after 3 days by MTT assay; assay type: functional, cell-based; conditions: 72 h
In short: (§1)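 Cells grown in RPMI-1640 with 25 mM HEPES, 0.25% (w/v) sodium bicarbonate, 5% (v/v) FBS and 100 µg/mL kanamycin. Freshly trypsinized cells were seeded at 5000 per well and given compound from DMSO-diluted stock. After three days, attached cells were MTT-stained, bound dye was solubilized and absorbance read at 540 nm. IC50 = 50% growth inhibition, averaged over at least six independent determinations.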

[2] = test system: BT-474; assay: Cytotoxicity against human BT474 cells after 3 days by MTT assay; assay type: functional, cell-based; conditions: BT-474, 72 h; in short: as §1
[3] = Cytotoxicity against human KATO III cells after 3 days by MTT assay; assay type: functional, cell-based, KATO III cell; conditions: 72 h; in short: as §1
[4] = test system: SW-620; assay: Cytotoxicity against human SW620 cells after 3 days by MTT assay; assay type: functional, cell-based; conditions: SW-620, 72 h; in short: as §1
[5] = test system: HepG2; assay: Cytotoxicity against human HepG2 cells after 3 days by MTT assay; assay type: functional, cell-based; conditions: HepG2, 72 h; in short: as §1

| Structure (SMILES) | IC50 [1] [µg/mL] | IC50 [2] [µg/mL] | IC50 [3] [µg/mL] | IC50 [4] [µg/mL] | IC50 [5] [µg/mL] |
| --- | --- | --- | --- | --- | --- |
| C=C(CO)[C@@H]1CC[C@@H]2[C@]3(CC[C@]4(C)[C@@H]([C@H](C)CC=CC(C)(C)O)CC[C@@]24C)C[C@]13CCC(=O)O | > 5 | > 5 | > 5 | > 5 | > 5 |
| C=C1C(=O)O[C@@H]2C[C@@H]3[C@]4(CC[C@]5(C)[C@@H]([C@H](C)Cc6cc(C)co6)CC[C@@]35C)C[C@]4(CCC(=O)O)[C@H]12 [GARDENOIN A] | 1.6 (≈ 3.33 µM) | > 5 | > 5 | > 5 | 4.5 (≈ 9.36 µM) |
| C=C1C(=O)O[C@@H]2C[C@@H]3[C@]4(CC[C@]5(C)[C@@H]([C@H](C)Cc6cc(C)co6)CC[C@@]35C)C[C@]4(CCC(=O)OC)[C@H]12 [GARDENOIN B] | > 5 | > 5 | > 5 | > 5 | > 5 |
| C=C1C(=O)O[C@@H]2[C@H](O)[C@@H]3[C@]4(CC[C@]5(C)[C@@H]([C@H](C)Cc6cc(C)co6)CC[C@@]35C)C[C@]4(CCC(=O)OC)[C@H]12 [GARDENOIN C] | 4.4 (≈ 8.62 µM) | > 5 | > 5 | 2.5 (≈ 4.9 µM) | 2.8 (≈ 5.48 µM) |
